Screening data as filed in PubChem.
ABCB6 inh 2: blocks the human ABCB6 transporter | K562-ABCB6 porphyrin accumulation, flow cytometry, 1 h; stronger effect = lower value | AID 602162 | 360,000 compounds, 0.19% hits | fluorescence ratio to DMSO, % at 10 µM | Q9NP58;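 active means fluorescence ratio to DMSO below 75%, the collection mean minus 3 SD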;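 further: signal is porphyrin accumulated inside mitochondria; lower ratio means ABCB6 inhibition with less porphyrin fluorescence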
AHR activator: activates the human aryl hydrocarbon receptor. 320,000 compounds, 2.5% hits. activation, % at 5 µM. AHR-responsive luciferase reporter cells, luminescence. P35869; in the data active means activation above about 47%
SR-BI HDL uptake: inhibitors of mouse SR-BI mediated HDL lipid uptake. AID 488896. 320,000 compounds, 0.96% hits. ldlA[mSR-BI] CHO cells, DiI-HDL uptake fluorescence, 3 h. Q61009. inhibition, % at 12.5 µM;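 active means mean replicate inhibition of at least 70% and a set share of replicates each scoring 70 or more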
HIF activator: HIF pathway transcriptional activation; U2OS HRE-luciferase reporter, luminescence; normalized: DMSO 0%, desferrioxamine 100%; activation, % at 7.5 µM (by protocol); 300,000 compounds, 0.32% hits; AID 1910;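 active means mean activation of at least 10% of the iron chelator positive control signal, with at least half of replicates also reaching 10%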
GAA850 FXN act: frataxin GAA850 promoter activation | HEK293 lucGAA850 FXN promoter luciferase reporter, 24 h; percent of 10 µM SAHA response | activation, % at 6 µM | 360,000 compounds, 0.56% hits | AID 540364;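 active means activation above the average of all compounds screened plus 3 SD, cutoff fixed separately per campaign, cut at about 7.5% in these data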
SR-BI DiI-HDL act: SR-BI HDL lipid transfer activation | CHO ldlA[mSR-BI] cells, DiI-HDL uptake fluorescence, 3 h; 100 = double the neutral-control signal | activation, % at 12.5 µM | 320,000 compounds, 0.096% hits | AID 504775;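 active means mean replicate activation of at least 60% and every replicate at or above 60%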
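Test system: SR-BI-overexpressing, LDLR-lacking CHO cells. Measured by: DiI fluorescence, bottom read. Medium: Ham's F12 with 0.5% BSA, HEPES 25 mM, pH 7.4. Timing: 3 h uptake period with compound, 37 °C.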
Numbers stand for hits; n = inactive; x = not tested or not shown. A selection: hits, their analogues and other compounds. The true share with any hit is near 3.9%.

SMILES | ABCB6 inh 2 | AHR activator | SR-BI HDL uptake | HIF activator | GAA850 FXN act | SR-BI DiI-HDL act
CC(=O)c1c(C)[nH]c(C(=O)Nc2ccc(Cl)c(S(=O)(=O)N3CCOCC3)c2)c1C | n | 48.7 | 79.4 | n | n | n
COc1ccc(CCNc2oc(Cc3ccccc3)nc2C#N)cc1OC | n | n | n | n | n | n
COc1ccc(OC)c(NC(=O)NCc2cccnc2)c1 | n | 58 | n | n | n | n
CCc1ccc(C(=O)CSc2n[nH]c(C)n2)cc1 | n | 56 | n | n | n | n
CC(C)C(=O)Nc1c(-c2ccccc2)c(=O)c2ccccc2n1C | n | n | n | x | n | n
Cc1cccc(-n2cc(CN3CCN(Cc4nccn4C)CC3)c(-c3cccc(F)c3)n2)c1 | n | n | n | n | n | n
CC(=O)Nc1nc2ccccc2[nH]1 | n | n | n | n | n | n
c1ccc(CSc2nnc3ccc(-c4ccncc4)nn23)nc1 | n | n | x | n | n | x
CC(C)CNS(=O)(=O)c1cc(C(=O)OCC(=O)N(C)C2CCS(=O)(=O)C2)c(Cl)cc1Cl (configuration not stated) | n | n | x | n | n | x
O=[N+]([O-])c1ccc(Oc2ccc(OCc3ccccc3)cc2)nc1 | n | n | n | n | n | n
COc1cc(C2N=C(c3ccccc3)NO2)cc(Br)c1O (configuration not stated) | n | 64.6 | n | n | n | n
CCCc1nnc(NC(=S)Nc2ccccc2)s1 | n | n | n | n | n | n
O=C(/C=C/c1ccco1)N1CCN(c2ncccn2)CC1 | n | n | n | n | n | n
N#CC1=C(N)SC(N)=C(C#N)C1CCc1ccccc1 | n | 86 | n | n | n | n
Cn1c(=O)c(C(=O)Nc2ncccc2O)c(O)c2ccccc21 | n | 77 | n | n | n | n
O=C(Nc1ccc2c(c1)OCO2)[C@@H]1[C@@H]2C(=O)N(C3CCCCC3)C(=O)[C@@H]2C2c3ccccc3C=CN21 (some centres not stated) | x | 53 | x | n | x | x
COc1cc(NC(C)=O)ccc1-c1cc2ccccc2oc1=O | n | n | n | n | n | n
Clc1cnc(N/N=C/c2cccs2)c(Cl)c1 | n | n | n | n | n | n
O=C(CCc1nc2ccccc2[nH]1)NCc1ccc2c(c1)OCO2 | n | n | n | n | n | n
C/C(=N/Nc1cc(-c2ccccc2)nc(-c2ccccc2)n1)c1ccc(O)cc1 | n | 66 | x | n | n | x
CC(NC(=O)Nc1ccc2c(c1)OCO2)C1CCCO1 (configuration not stated) | n | 66 | n | n | n | n
COCCNS(=O)(=O)c1ccc(-c2ccc(C)cc2)cc1 | n | n | n | n | n | n
Cc1c(C(=O)O)cnc2cc(-c3ccc(Cl)cc3)nn12 | n | n | n | n | n | n
C/C(=N\NC(=O)CNc1cccc(C(F)(F)F)c1)c1cccc(Br)c1 | n | 75 | n | n | n | n
COc1ccc(-n2c(C)cc(-c3csc(N)n3)c2C)cc1 | n | n | n | n | n | n
SMILES | ABCB6 inh 2 | AHR activator | SR-BI HDL uptake | HIF activator | GAA850 FXN act | SR-BI DiI-HDL act
Cc1nnc(NC(=O)Nc2cccc(Cl)c2)s1 | n | 71 | n | n | n | n
Cc1nn(C(C)C(=O)Nc2ccc3c(c2)OCO3)c(C)c1[N+](=O)[O-] (configuration not stated) | n | 76 | x | n | n | x
c1ccc(COc2ccc(OCCCN3CCCCC3)cc2)cc1 | n | n | n | n | n | n
O=C(N/N=C/c1c[nH]c2ccccc12)c1cccc(Cl)c1 | n | 52.3 | x | n | n | x
COc1ccc(N2CC(C(=O)Nc3ccc4c(c3)OCCO4)CC2=O)cc1 (configuration not stated) | n | n | n | n | n | n
CN1CCN(S(=O)(=O)c2ccc(NC(=O)Cc3ccc([N+](=O)[O-])cc3)cc2)CC1 | n | n | n | n | n | n
CCc1ccc2c(Cl)c(C(=O)N/N=C/c3c[nH]c4ccccc34)sc2c1 | n | n | n | n | n | n
COc1ccc(C)cc1NC(=O)Nc1cccc(C)c1 | n | n | n | n | n | n
O=S(=O)(c1ccc(Cl)cc1)N1CCN(CCc2ccncc2)CC1 | n | n | n | n | n | n
C#CCSc1nnc(-c2c[nH]c3ccccc23)n1C | n | 48.8 | n | n | n | n
CC(=O)c1sc(Nc2nc3cc4c(cc3s2)OCO4)nc1C | n | x | n | n | n | n
COC(=O)c1[nH]c2cc(C)ccc2c1NC(=O)CN1CCN(c2ccccc2OC)CC1 | n | n | 76.3 | n | n | n
Brc1ccc(-c2cnc(-c3cccs3)o2)cc1 | n | 65.8 | n | n | n | n
O=C(CSc1nn(-c2ccc(Cl)cc2)c(=S)s1)N1CCN(C(=O)c2ccco2)CC1 | n | n | 84 | n | n | n
O=S1(=O)N=C(Nc2nncs2)c2ccccc21 | n | n | n | n | n | n
CCN1/C(=C/c2ccc3cc(C)ccc3[n+]2CC)Sc2ccccc21 | x | n | n | 26 | n | n
Cc1ccc(NCC(=O)N/N=C/c2cccc(Br)c2)cc1 | n | 70 | n | n | n | n
COc1cc([N+](=O)[O-])ccc1NC(=O)Nc1cccnc1 | n | n | n | n | n | n
Cc1c(C(=O)OCC(C)C)[nH]c2c1C(=O)CC(c1ccco1)C2 (configuration not stated) | n | n | n | n | n | n
COc1cc(C(=O)Nc2nccs2)ccc1OCc1c(C)noc1C | n | n | 76 | n | n | n
Cc1ccc2c(c1)-c1nc3ccccc3cc1C2=NC1CCCCC1 | n | 78.8 | n | x | n | n
Cc1cccc(C)c1-n1nnnc1C1c2ccccc2C(=O)N1CCCn1ccnc1 (configuration not stated) | n | x | x | x | x | x
COc1cc2c(C(=O)N3CCN(c4ccccc4)CC3)c(C)oc2cc1Br | n | n | n | n | n | n
COc1cc(NC(=O)CSc2nnnn2Cc2ccc3c(c2)OCO3)cc(OC)c1 | n | 70.7 | n | n | n | n
COc1ccc(Cl)c(OC)c1C(=O)NC(=O)Nc1c(F)cc(F)cc1F | n | n | n | 19 | n | n
SMILES | ABCB6 inh 2 | AHR activator | SR-BI HDL uptake | HIF activator | GAA850 FXN act | SR-BI DiI-HDL act
Cc1ccc(N=CC2=C(O)CC(c3cccc(Cl)c3)CC2=O)cc1 (configuration not stated) | n | n | n | n | n | n
COc1cc(OC)cc(OCC(O)Cn2ccnc2)c1 (configuration not stated) | n | 53 | n | n | n | n
Oc1c(CN2CCN(c3ccccn3)CC2)cc(Cl)c2cccnc12 | n | n | n | n | 10.2 | n
C#CCOCCOCCOCCNc1nc(N2CCN(C(=O)CCCCCCCCCCNC(=O)[C@H](CO)n3cc(CCCSC)nn3)CC2)nc(N2CCN(C(=O)CCCCCCCCCCNC(=O)[C@H](CO)n3cc(CCCSC)nn3)CC2)n1 | 74 | n | n | n | n | n
CCOC(=O)Cc1csc(NC(=O)c2sc3nc4c(C)cc(C)cc4cc3c2N)n1 | n | n | 80 | n | n | n
Cc1cc(C)cc(C(=O)NC(=S)Nc2ccc(-c3cc4ccccc4oc3=O)cc2)c1 | n | n | n | n | n | n
Fc1ccc(-c2cc3nc4c(c(N5CCOCC5)n3n2)CCCC4)cc1 | n | n | 76.2 | n | n | n
O=C(NN=C1CCCCCC1)c1ccc(Br)o1 | n | n | n | n | n | n
CC(C)(C)C(=O)Nc1cccc(-c2nc3ccccc3[nH]2)c1 | n | 60.5 | n | n | n | n
CCOC(=S)SCC(=O)Nc1nc(C)c(C)s1 | n | n | x | n | n | x
